According to the EternaBench riboswitch data:

Test system: MS2 coat protein
Test: apparent Kd, MS2 coat protein; higher = weaker binding; RNA-MaP array; FMN 200 µM where present
Method in brief: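 The apparent Kd is the median of filtered binding-curve fits, one per cluster, to green signal normalised to red-channel RNA signal and control-cluster median Fmax. The clusters were on Illumina sequencing chips, and stalled E. coli RNA polymerase had transcribed the designs on them. Titration used SNAP-549-labelled MS2 coat protein from 0.7 or 1.5 nM, doubling to 3 µM, without and then with constant ligand, in 100 mM Tris-HCl pH 7.5, 80 mM KCl, 4 mM MgCl2, BSA, DTT, yeast tRNA and Tween-20.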

[1] = designed as: ON switch for flavin mononucleotide, no ligand
[2] = ligand present: flavin mononucleotide, designed as: ON switch for flavin mononucleotide
[3] = designed as: OFF switch for flavin mononucleotide, no ligand
[4] = ligand present: flavin mononucleotide, designed as: OFF switch for flavin mononucleotide

Sequence | apparent Kd [1] | apparent Kd [2] | apparent Kd [3] | apparent Kd [4]
GGAUGAGCGAUAGGAUAUGCUGGGAUUGAAUGGGUAGAAGGAUUUCUAGUGGGAAAGACAUGAGGAUCACCCAUGUCGCGGACC | 30.3 nM | 29.4 nM |  | 
GAUUAACAUGAGGAUCACCCAUGUGAGGAUAUGGACUGGCUCACUUUCCGAUUCGAGUCUAGAAGGCGCAUCUU |  |  | 32.8 nM | 35.2 nM
CCAAACUGAGGAUAUACAUGAGGAUCACCCAUGUGCCCGCGGUCAUAUGUAGCCUAGUGUAGAAGGCAGAAAAC |  |  | 75.5 nM | 25 nM
AUUGAGAUAGCGAUAUGAUCGAGAGAUCAUGUCGCUAAGUUUAGAAGGACAUGAGGAUCACCCAUGUAGGAUAUGGGAGUAGAA | 128 nM | 57.5 nM |  | 
GUAAUACAUGAGGAUCACCCAUGUAAGGAUAUGCUAGCGGUCGGCUGACUGACUGCUAGCAGAAGGUACAUGAU |  |  | 85.1 nM | 128 nM
GCGUUACAUGAGGAUCACCCAUGUGAGGAUAUGGUUCGGUACUGUCCUGUCGCGUACUCCAGAAGGCACGUGUC |  |  | 31.3 nM | 34.7 nM
GAUUCACAUGAGGAUCACCCAUGUGAGGAUAUCUAGGUGCGGAGGCUAAGGCCUCCAGAGAGAAGGCACAUGGC |  |  | 27.3 nM | 41.3 nM
AAAAAGUCAGGAUAUCGGAAAAAAAAAAAAAAAAAAAAAAACGAGAAGGGACAUGAGGAUCACCCAUGUAAAAA |  |  | 55.8 nM | 68.2 nM
CACGCAUGUGGAGGAUAUGCAGUUAACAUUAGCGCAGAAGGCCACAUGAGGAUCACCCAUGUCCGGCAUUAGCCGAUGUUGAUC |  |  | 139 nM | 227 nM
GGAUGACAAAGUCAUCCUAUUCGAACAUGAGGAUCACCCAUGUAGGAUAUGCUACACAAAGUGUAGCAGAAGGACAUGUGCUUU |  |  | 33.8 nM | 171 nM
GGAUCGCGUGUGAGGAUAUGCUCGACCUUGGUCGAGCAGAAGGCACAUGAGGAUCACCCAUGUGACCUCGGUCC |  |  | 87.5 nM | 451 nM
GGGUACAUCGGAGGAUAUCAUGUAAAUACAUGAGGAUCACCCAUGUCGAUGGAGACAUCGGAGAUAGAGAAGGCCGAUGUACCG | 476 nM | 11 nM |  | 
AUCAGCUCGUCAGGAUAUACGUCACUGCUUCGGCAGUGUGGUAAGAUCACAUGAGGAUCACCCAUGUAGAAGGGACGAGCUGAC |  |  | 13.6 nM | 237 nM
GUGUACAGAGGAUAUACUGGAGCAUGGAAACAUGCAACCUCACAUGAGGAUCACCCAUGUAGAAGGCUGUACAC |  |  | 334 nM | 28.2 nM
GCACUGGCAGGAUAUACAUGAGGAUCACCCAUGUGAUCCCUUAAGUACAAAAGUACAAGUAGAAGGGCCUGUGC |  |  | 771 nM | 188 nM
AGGAAGUGAGGAUAUGCAGUGGCUAGUAGACGCUAGCACUUGUAGAAGGCACAUGAGGAUCACCCAUGUUUAAA |  |  | 31.9 nM | 36.9 nM
CUUUUGUGAGGAUAUUAGUAGUAAAUAAAUAAAAUUACUACUGAGAAGGCACAUGAGGAUCACCCAUGUUUCUC |  |  | 32.4 nM | 284 nM
GACAUGAGGAUCACCCAUGUCCGGGCCAAGAGAAGAAAUACCAGAAGGACCGGCAGAAAUGUGCGGUAGGAUAUGGGAUUCGUG | 36.4 nM | 9.15 nM |  | 
UGCUAGAACCUAGGAUAUCCUGGGUUGGUGGUGCUUGAUGACCGGACAUGAGGAUCACCCAUGUAGGAGAAGGAGGUUGUUAAG |  |  | 60.6 nM | 112 nM

Sequence | apparent Kd [1] | apparent Kd [2] | apparent Kd [3] | apparent Kd [4]
ACCCAGUUUUGCACUACAUGAGGAUCACCCAUGUGAGCGAGCAGAAGGACGAUGGGUGGAAAAUCGUAGGAUAUGCACUGGGUA | 47.2 nM | 12.6 nM |  | 
UAAGAGUGAGGAUAUACGUCGCUGGACCGGAUGGACGCAUGACAUGAGGAUCACCCAUGUAGAAGGCACAAAAC |  |  | 20.2 nM | 25.5 nM
CAGUCUACAGGAUAUACAUGAGGAUCACCCAUGUGUUUUCACUUUCAGUAGUCUAUAUGUAGAAGGGUAGACUG |  |  | 24.8 nM | 90.1 nM
GUGUACAGAGGAUAUACACGAGGAGUUACGAAAGUAACUUCACAUGAGGAUCACCCAUGUAGAAGGCUGUACAC |  |  | 25.3 nM | 36.6 nM
GUACAUGAGCAGAAGGGCAAUUAAUUAAAAUUUUAUGUUUAUCAGAUAUGCAGGAUAUGUUAAACAUGAGGAUCACCCAUGUAC | 191 nM | 48.5 nM |  | 
AGUCGGAGCAGAGGAUAUACAUGAGGAUCACCCAUGUAAAUGAAUGAAGCCUGGAAACAGGCAAUGUAGAAGGCUGCUCCGACA |  |  | 17.6 nM | 54.2 nM
GGGUACGUUUCGUAGCAGUGUCAUCGAGAAGGCCCUGACAUGAGGAUCACCCAUGUUGUUACAUGGGAGGAUAUCGAUGAUGGG | 48.4 nM | 8.12 nM |  | 
AUUUGACACGUAGGAUAUCGCUUAAAUUUAACACGAGAAGGACGAACAUGAGGAUCACCCAUGUAUCAUGGAGUAGAUAAUUUG |  |  | 115 nM | 329 nM
UUGGAUGUCGUAGGAUAUGUAGGAUAUUCCUACAUGAGGAUCACCCAUGUUGACAUGGAAGAAGGACAGAAGGACGAUGUCCAU | 209 nM | 5.03 nM |  | 
GUCGGAAACGACAAAAGUAGCAUAGGAGAAGGCAUGUCAUAAGACAUGAGGAUCACCCAUGUGCAUGAGGAUAUCCUAUGCUAC | 5.53 nM | 4.98 nM |  | 
AAGUAGGUAGGAUAUACAUGGAUAUACAUUCAUGUGGAUUUACAUGAGGAUCACCCAUGUAGAAGGACCUAAUA |  |  | 118 nM | 30.8 nM
CAGCGGUGAGGAUAUACGUAGGUACAGAUCUGUGUGUUCCUACAUGAGGAUCACCCAUGUAGAAGGCAUGGCUG |  |  | 43 nM | 140 nM
UAUAUAUAGUAAGGAUAUGUAUUUAUUUUAUAAACAGAAGGUACUGACAUGAGGAUCACCCAUGUUUUAGUGUGGGCAUGUAGA |  |  | 89.1 nM | 128 nM
GGUGUCGCAUGAGGAUAUGGUCAGCUUUGCUGACCAGAAGGCAUGUCGAUAGACAUGAGGAUCACCCAUGUAGUAAAGACACCA | 990 nM | 72.7 nM |  | 
AAGAAGUCAGGAUAUGCUGCUCGUCACUUGCGUGAUGAGUAGCAGAAGGGACAUGAGGAUCACCCAUGUAAAGA |  |  | 32.5 nM | 67.4 nM
GGUACUCAAAGAGUACCAAUACGAACAUGAGGAUCACCCAUGUAGGAUAUGCUACUCAAAGAGUAGCAGAAGGACAUGUGUCUA |  |  | 29.6 nM | 160 nM
GGUAGAAACAUUAACAUGAGGAUCACCCAUGUCAAAAGAAAUGAGGAUAUCGUCUACAAUGUAUAUGAGAAGGCAUGGUCUGCC | 20.2 nM | 14.6 nM |  | 
GUCGAAGCCGUACUGGUCGACGGUCAGGAUAUACAUGAGGAUCACCCAUGUGCUAUUGAUACUAUGUAGAAGGGACCCACCGCA |  |  | 13.3 nM | 19 nM
UUGAACAUAGGAUAUAGUUGUUUGUACAUGAGGAUCACCCAUGUUAGGGAUGUUUUGUUUCUAGAAGGAUGUUGAU |  |  | 170 nM | 80.3 nM

Sequence | apparent Kd [1] | apparent Kd [2] | apparent Kd [3] | apparent Kd [4]
UGUAUGUAGGAGAAGGAGGACUUCAUGAGGAUCACCCAUGUGUUAGGACUUAGGAUAUCUGACGACAUGAGGAUCACCCAUGUG | 537 nM | 355 nM |  | 
AACAGGUGAGGAUAUCGAACAACAACAACAACAACAACAAACGAGAAGGCACAUGAGGAUCACCCAUGUAAGAA |  |  | 20 nM | 17.5 nM
UUUUAACAUGAGGAUCACCCAUGUGAGGAUAUCGAAAUUUAUAUUAAUAUUAAUAUUUCGAGAAGGCACAUUUU |  |  | 142 nM | 154 nM
UGCCGCAACAACGCGGCGUCACAUGAGGAUCACCCAUGUUCACAGGAUAUGCGAUAGCCAACGAAGCAGAAGGGUGAUUACUUA | 53.7 nM | 219 nM |  | 
AAUUAUUAUUGAGGAUAUCGUAUUGAAACAAUAUGAGAAGGCGGGAUAAACAUGAGGAUCACCCAUGUGAGCCUGAUGCUUGUG |  |  | 16.3 nM | 15.6 nM
AUUAUAUAGAAAGGAUAUAGAAUAUUAUUUUAACAUGAGGAUCACCCAUGUAACCUUAUGUGUAGCUAGAAGGUUCAUUUAUUA |  |  | 61.8 nM | 78.1 nM
AAUAGCUAAGGAUAUACAUGAGGAUCACCCAUGUAAAACACUACUUGGAACCGCCUCGGUAGAAGGUAGAAAAU |  |  |  | 22.3 nM
AAAAAACAUGAGGAUCACCCAUGUUAGGAUAUCCUGCAGAAAAAAAAAAAAAACUGCAGGAGAAGGAGCAAGGA |  |  | 90 nM | 104 nM
AUCCAGCGAGGAUAUACUUUGAUUUUUUCGUUUUGUCUCGAACAUGAGGAUCACCCAUGUAGAAGGUGCUUCAC |  |  | 67.1 nM | 59.8 nM
AAAACACGCGAGAAGGAGGCCUGAUCCUCCACAUGAGGAUCACCCAUGUGCCUAGGAUAUCGCAACCUUUCAGGUUACACCUGG |  |  | 70 nM | 10.2 nM
GUCAGCUCGUGAGGAUAUACAACAGUGCUUCGGCAGUGUAUUAAGAUCACAUGAGGAUCACCCAUGUAGAAGGCACGAGCUGAU |  |  | 13.1 nM | 207 nM
UUUGCAUUCCGAGGAUAUUCAUUUAAUGACUUCACAUGAGGAUCACCCAUGUGGCGAUAGCGCCGGGAGAAGGCGGUUUGCUUU | 23.1 nM | 25.7 nM |  | 
UGUAUUAAUGGAGGAUAUCGAUAUCAAACAUGAGGAUCACCCAUGUUGAGGAUCACCCAUGUCCAUGAGAAGGCUGGCGUACUU | 30.4 nM | 29.2 nM |  | 
GCACCUGCGUAGAAGGUACUAUAUAAUGCAGUGUAAGGAUAUACAUACAUGAGGAUCACCCAUGUAAAUGGAAUUUGCAGGUGC | 12.2 nM | 10.3 nM |  | 
GUAGUGUAGUGAGGAUAUACGAGAUCGAUAGAUCGGCGAUCCAAUAAUACAUGAGGAUCACCCAUGUAGAAGGCACUUCACUAC |  |  | 7.26 nM | 98.8 nM
UUACUCAUGUAAGGAUAUGCAGCCGUUUCGGCUGCAGAAGGUACUAUAAUACAUGAGGAUCACCCAUGUCUUUUUAAUUUUUAU | 88.7 nM | 40.4 nM |  | 
ACGCUUUGGGAGAAGGUACGUUAAUUUUUUUCCACAUGAGGAUCACCCAUGUAAGGAUAUCCCGGCGUUAAAUAGGCUACAGCA |  |  | 7.2 nM | 8.14 nM
GCCAUCGCAUGAGGAUAUGCUCGGGUUUCCCGAGCAGAAGGCAUGUCACAAGACAUGAGGAUCACCCAUGUAGUUAAGAUGGCA | 190 nM | 9.98 nM |  | 
